{"source": "paper PMC3475189", "about": "(Environmental science & technology, 2012)", "key": {"[1]": {"conditions": "cited from earlier work"}, "[2]": {"system": "P450 mRNA (CYP1A2, CYP3A11, CYP2B10, CYP2S1)", "assay": "Brain P450 mRNA levels by qPCR", "type": "in vivo, female C57Bl/6 mice", "conditions": "39 days oral"}, "CYP2S1 mRNA": {"system": "CYP2S1 mRNA", "assay": "Hepatic CYP2S1 mRNA level by qPCR", "type": "in vivo, female C57Bl/6 mice", "conditions": "liver, all doses, 39 days oral"}, "[3]": {"assay": "Enantiomeric fractions in tissues by enantioselective GC", "type": "in vivo, female C57Bl/6 mice", "how_it_was_run": "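Extracts of blood, brain, liver and adipose came from mice given 0.1, 1.0 or 6.0 mg/kg/day orally in peanut butter for 39 days and sacrificed 24 h after the last dose. Enantioselective GC-ECD used Chirasil Dex, BGB-172 or ChiralDex B-DM columns: 35 to 140 °C held 420 min, then 200 °C; injector and detector 250 °C; helium 3 mL/min. EF = A1/(A1+A2), E1 being the first-eluting atropisomer; mean ± SD.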"}, "[4]": {"assay": "Tissue levels of PCB 95 and OH-PCB metabolites by GC-ECD", "type": "in vivo, female C57Bl/6 mice", "conditions": "for concentration at 24 h: female, C57Bl/6, mouse, brain; for levels in adipose and brain samples: detection limits 11 to 16 ng/g tissue"}, "CYP1A2 mRNA": {"system": "CYP1A2 mRNA", "assay": "Hepatic CYP1A2 mRNA level by qPCR", "type": "in vivo, female C57Bl/6 mice", "conditions": "liver, 39 days oral"}, "General toxicity": {"assay": "General toxicity", "type": "in vivo, female C57Bl/6 mice", "conditions": "0.1, 1 or 6 mg/kg b.w./day oral for 39 days, any dose level", "how_it_was_run": "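Seven-week-old female C57Bl/6 mice, housed singly on a 12 h reverse light cycle, were acclimated 7 days. They then took the test compound in peanut butter daily at 0.1, 1.0 or 6.0 mg/kg/day for 39 days, with the amount adjusted to daily body weight; vehicle controls received peanut butter only. Body weights were recorded daily and analysed by two-way repeated measures ANOVA.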"}, "CYP2B10 mRNA": {"system": "CYP2B10 mRNA", "assay": "Hepatic CYP2B10 mRNA level by qPCR", "type": "in vivo, female C57Bl/6 mice", "conditions": "liver, low dose 0.1 mg/kg b.w./day, 39 days oral"}, "CYP3A11 mRNA": {"system": "CYP3A11 mRNA", "assay": "Hepatic CYP3A11 mRNA level by qPCR", "type": "in vivo, female C57Bl/6 mice", "conditions": "liver, high dose 6 mg/kg b.w./day, 39 days oral"}}, "data": [{"smiles": "Oc1c(Cl)cc(-c2ccc(Cl)c(Cl)c2)c(Cl)c1Cl", "note": "[4-107, 2,3,3′,4′,5-pentachlorobiphenyl-4-ol]", "values": [{"measurement": "level in fetal brains", "setting": "[1]; fetal brain after oral administration of 4-107 to pregnant Wistar rats", "value": "~ 1 μg/g tissue"}, {"measurement": "level in post-weanling rats", "setting": "[1]; post-weanling rats", "value": "below detection"}]}, {"smiles": "Clc1ccc(Cl)c(-c2c(Cl)ccc(Cl)c2Cl)c1", "note": "[PCB 95, 2,2′,3,5′,6-pentachlorobiphenyl]", "values": [{"measurement": "brain P450 mRNA levels", "setting": "[2]", "value": "not affected"}, {"measurement": "hepatic CYP2S1 mRNA levels", "setting": "CYP2S1 mRNA", "value": "not affected"}, {"measurement": "average EF value across treatment groups", "setting": "[3]; adipose, EF = A1/(A1+A2)", "value": "≈ 0.19"}, {"measurement": "enriched atropisomer", "setting": "[3]; blood, brain, liver and adipose, all three treatment groups", "value": "E2-PCB 95 was enriched"}, {"measurement": "average EF across treatment groups", "setting": "[3]; liver and blood, EF = A1/(A1+A2)", "value": "approximately 0.10"}, {"measurement": "concentration at 24 h", "setting": "[4]; oral, 6 mg/kg/day", "value": 360, "unit": "ng/g"}, {"measurement": "concentration at 24 h", "setting": "[4]; po", "value": "37 to 360", "unit": "ng/g"}, {"measurement": "increase in adipose levels of PCB 95", "setting": "[4]; low to medium dose (10-fold increase in dose)", "value": 10, "unit": "fold"}, {"measurement": "CYP1A2 transcript levels relative to control", "setting": "CYP1A2 mRNA; high dose 6 mg/kg b.w./day", "value": "not changed"}, {"measurement": "induction of CYP1A2 mRNA compared to control", "setting": "CYP1A2 mRNA; low dose 0.1 mg/kg b.w./day", "value": 1.9, "unit": "fold"}, {"measurement": "effect on final body weight, growth rate or other signs of general toxicity", "setting": "General toxicity", "value": "no effect"}, {"measurement": "CYP2B10 mRNA levels compared to control", "setting": "CYP2B10 mRNA", "value": "no change"}, {"measurement": "hepatic CYP3A11 levels compared to control", "setting": "CYP3A11 mRNA", "value": "no change"}]}, {"smiles": "Oc1cc(Cl)c(-c2cc(Cl)ccc2Cl)c(Cl)c1Cl", "note": "[4-95, 2,2′,3,5′,6-pentachlorobiphenyl-4-ol]", "values": [{"measurement": "levels in adipose and brain samples", "setting": "[4]", "value": "below their respective detection limits"}, {"measurement": "level in liver", "setting": "[4]; liver, low dose treatment group", "value": "below the detection limit"}]}, {"smiles": "COc1c(Cl)c(Cl)c(-c2cc(Cl)ccc2Cl)c(Cl)c1OC", "note": "[4,5-95, 4,5-dimethoxy-2,2′,3,5′,6-pentachlorobiphenyl]", "values": [{"measurement": "levels in adipose and brain samples", "setting": "[4]", "value": "below their respective detection limits"}]}, {"smiles": "COc1c(Cl)cc(Cl)c(-c2cc(Cl)ccc2Cl)c1Cl", "note": "[3-103, 3 Methoxy 2,2′,4,5′,6-pentachlorobiphenyl]", "values": [{"measurement": "levels in adipose and brain samples", "setting": "[4]", "value": "below their respective detection limits"}]}, {"smiles": "Oc1cc(Cl)c(Cl)c(-c2cc(Cl)ccc2Cl)c1Cl", "note": "[5-95, 2,2′,3,5′,6-pentachlorobiphenyl-5-ol]", "values": [{"measurement": "enriched atropisomer", "setting": "[3]; liver, high dose treatment group", "value": "E1-5-95 was enriched"}, {"measurement": "enantiomeric enrichment", "setting": "[3]; liver, medium dose treatment group", "value": "no consistent enantiomeric enrichment"}, {"measurement": "levels in adipose and brain samples", "setting": "[4]", "value": "below their respective detection limits"}]}]}
